Measurements from ChEMBL document CHEMBL3856201, “5,10b-Ethanophenanthridine amaryllidaceae alkaloids inspire the discovery of novel bicyclic ring systems with activity against drug resistant cancer cells” (2016).
Calls of active or inactive are those of the source. No cut-off for these calls is given here.

Columns and labels:
[1] = Antiproliferative activity against human HeLa cells after 48 hrs by MTT assay; assay type: functional
Method in brief: (§1)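 HeLa cells were cultured in DMEM + 10% FBS and MCF-7 cells in RPMI + 10% FBS, both at 37 °C under 5% CO2. Compounds were diluted from DMSO stocks and applied for 48 h. Viability was read by MTT relative to DMSO control. The value is the concentration reducing viability by 50%, ±SD from two independent experiments of 4 replicates each.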

[2] = Antiproliferative activity against human MCF7 cells after 48 hrs by MTT assay; assay type: functional; settings: MCF7, 48 h; method in brief: as §1
[3] = Antiproliferative activity against drug-resistant human A549 cells up to 100 uM after 48 to 96 hrs by MTT assay relative to control; assay type: functional
Method in brief: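 A549 cultures in RPMI with 10% heat-inactivated FBS were treated across a concentration range up to 100 µM, with phenyl arsine oxide as the nondiscriminate cytotoxic reference. Growth curves were read by MTT assay. Two independent experiments, each in 4 replicates.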

[4] = Antiproliferative activity against patient-derived TMZ-resistant GBM 031810 cells over-expressing MGMT after 48 to 96 hrs by MTT assay; assay type: functional; settings: Homo sapiens
[5] = Antiproliferative activity against patient-derived TMZ-sensitive GBM 090909 cells after 48 to 96 hrs by MTT assay; assay type: functional; settings: Homo sapiens
Method in brief: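 Primary GBM neurosphere cultures came from resected patient tumour. Tissue was minced, dissociated with 100 U/mL collagenase in neurobasal medium for 30 min at 37 °C, filtered through 70 µm, spun at 200 × g for 5 min, and grown in ultra-low attachment wells in neurobasal medium with B27. Compounds were applied at 0.001–100 µM for 48–96 h. MTT gave the average 50%-viability concentration.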

[6] = Antiproliferative activity against human MES-SA cells after 48 to 96 hrs by MTT assay; assay type: functional
Method in brief: (§2)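 Parent MES-SA and MES-SA/Dx5 uterine sarcoma cells were grown in RPMI-1640 with 10% FBS. The Dx5 line was kept in 500 nM doxorubicin after stepwise selection from 100 nM in twofold steps, about 2 passages per step. MTT assay used 0.001–100 µM compound for 48–96 h, with 0.1% DMSO and 1 µM phenyl arsine oxide controls. The ratio is the Dx5 GI50 divided by the parent GI50.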

[7] = Antiproliferative activity against drug-resistant human T98G cells after 48 to 96 hrs by MTT assay; assay type: functional
Method in brief: (§3)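 MTT read-out. T98G and Hs683 cells were grown in DMEM with 10% FBS, glutamine, gentamicin and penicillin-streptomycin at 37 °C and 5% CO2. Compounds came from 100 or 50 mM DMSO stocks and were tested at 0.001–100 µM for 48–96 h. Controls were 0.1% DMSO (negative) and 1 µM phenyl arsine oxide (positive). The value is the mean concentration giving 50% viability loss; replicate number varied.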

[8] = Antiproliferative activity against drug-resistant human U87 cells after 48 to 96 hrs by MTT assay; assay type: functional, U-87MG ATCC; settings: U-87 MG
Method in brief: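 U87 cells grown in DMEM with glutamine, gentamicin and penicillin-streptomycin (37 °C, 95% humidity, 5% CO2) were seeded and then treated with 0.001–100 µM compound for 48–96 h. Readout was MTT. Controls were 0.1% DMSO and 1 µM phenyl arsine oxide. The value is the average concentration reducing viability 50%.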

[9] = Antiproliferative activity against drug-resistant human U373 cells after 48 to 96 hrs by MTT assay; assay type: functional, U-373MG ATCC; settings: U373 MG
Method in brief: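 Culture was RPMI with 10% heat-inactivated FBS plus glutamine and antibiotics for U373 cells. Compound exposure was 0.001–100 µM for 48–96 h, with 0.1% DMSO and 1 µM phenyl arsine oxide as controls. The MTT assay gave the average concentration cutting viability by 50%; replicate numbers varied.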

[10] = Antiproliferative activity against human MES-SA/Dx5 cells after 48 to 96 hrs by MTT assay; assay type: functional; method in brief: as §2
[11] = Antiproliferative activity against drug-resistant human A549 cells after 48 to 96 hrs by MTT assay; assay type: functional
Method in brief: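 A549 cells grown in RPMI with 10% heat-inactivated FBS, 4 mM glutamine and antibiotics at 37 °C under 5% CO2. Compounds came from 100 or 50 mM DMSO stocks and were tested at 0.001–100 µM for 48–96 h. Read-out was MTT. The value is the mean concentration giving 50% viability loss, with varied replicate numbers. Controls were 0.1% DMSO (negative) and 1 µM phenyl arsine oxide (positive).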

[12] = Antiproliferative activity against drug-sensitive human Hs683 cells after 48 to 96 hrs by MTT assay; assay type: functional; settings: Hs 683; method in brief: as §3
[13] = Antiproliferative activity against drug-resistant human U251 cells after 48 to 96 hrs by MTT assay; assay type: functional; settings: U-251
Method in brief: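 U251 cells were kept in 10% MEM with glutamine, gentamicin and penicillin-streptomycin at 37 °C and 5% CO2. After seeding they were grown 24–72 h and then given compounds at 0.001–100 µM (from 100 or 50 mM DMSO stocks) for 48–96 h. Viability was read by MTT. Vehicle control was 0.1% DMSO; 1 µM phenyl arsine oxide served as positive control. The result is the average 50%-viability-reducing concentration.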

MES-SA = test: Selectivity ratio of GI50 for human MES-SA/Dx5 cells to GI50 for human MES-SA cells; assay type: functional; method in brief: as §2
[14] = Antiproliferative activity against patient-derived paclitaxel-resistant NCI-H2073 cells after 48 to 96 hrs by MTT assay; assay type: functional; settings: Homo sapiens
[15] = Antiproliferative activity against patient-derived paclitaxel-sensitive NCI-H1993 cells after 48 to 96 hrs by MTT assay; assay type: functional; settings: Homo sapiens
NCI-H1993 = test: Potentiation of paclitaxel-induced cytotoxicity against patient-derived paclitaxel-sensitive NCI-H1993 cells assessed as reduction in cell viability up to 100 uM after 96 hrs by Celltiter-Glo luminescent assay; assay type: functional, cell-based; settings: Homo sapiens
Method in brief: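 NCI-H1993 cells were seeded at 4×10^3 per well and grown 24 h. […] Viability was read by CellTiter-Glo luminescence. Predicted additivity was calculated by Bliss independence, Exy = Ex + Ey − ExEy.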

HeLa S3 = test: Inhibition of translation in human HeLaS3 assessed as induction of intact polysomes at 50 uM after 1 hr by UV-based […] method; assay type: functional
Method in brief: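 HeLa S3 cells were exposed to 50 µM compound for 1 h, then analysed by polysome profiling against a DMSO-treated control profile.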

Compound	GI50 [1]	GI50 [2]	further results
O=C1C=CC2(C=C1)CCN(C(=O)C(F)(F)F)Cc1c2ccc2c1OCO2	> 100 µM	> 100 µM	
COc1cc2c(cc1OC(C)=O)C[N@@]1CC[C@@]23C=CC(=O)C[C@H]13	> 100 µM	> 100 µM	
COc1cc2c(cc1OC)[C@@]13C=CC(=O)C[C@@H]1[N@](CC3)C2	64 µM	> 100 µM	
COc1cc([C@@H]2c3cc4c(cc3[C@H](O)[C@H]3COC(=O)[C@H]23)OCO4)cc(OC)c1OC [PODOFILOX]			inhibition (INH) [3]: 50%
Cn1nnc2c(C(N)=O)ncn2c1=O [TEMOZOLOMIDE]			GI50 [4]: > 1000 µM; GI50 [5]: 50 µM
O=C1C=C[C@]23CC[N@](Cc4cscc42)[C@H]3C1	25 µM	44 µM	
O=C1C=CC2(C=C1)CCN(C(=O)C(F)(F)F)Cc1cc3c(cc12)OCO3	24 µM	30 µM	
O=C1C=C[C@]23CC[N@](Cc4cc(OCc5ccccc5)c(OCc5ccccc5)cc42)[C@H]3C1	3 µM	4 µM	GI50 [6]: 2 µM; GI50 [7]: 7 µM; GI50 [8]: 5 µM; GI50 [9]: 7 µM; GI50 [10]: 7 µM; GI50 [11]: 4 µM; GI50 [12]: 6 µM; GI50 [13]: 5 µM
O=C1C=CC2(C=C1)CCN(C(=O)C(F)(F)F)Cc1cccc(OCc3ccccc3)c12	11 µM	14 µM	
O=C1C=CC2(C=C1)CCN(C(=O)C(F)(F)F)Cc1cc(OCc3ccccc3)c(OCc3ccccc3)cc12	17 µM	25 µM	
COc1cc2c(cc1OCc1ccccc1)C[N@@]1CC[C@@]23C=CC(=O)C[C@H]13	12 µM	15 µM	
CC(=O)O[C@H]1C(=O)[C@@]2(C)[C@H]([C@H](OC(=O)c3ccccc3)[C@]3(O)C[C@H](OC(=O)[C@H](O)[C@@H](NC(=O)c4ccccc4)c4ccccc4)C(C)=C1C3(C)C)[C@]1(OC(C)=O)CO[C@@H]1C[C@@H]2O [PACLITAXEL]			RatioGI50 (MES-SA): >1000; GI50 [6]: 0.007 µM; GI50 [10]: 10 µM; GI50 [14]: 2.4 µM; inhibition (INH) [3]: 50%; GI50 [15]: 0.004 µM
COc1cc2c(cc1OCc1ccccc1)[C@@]13C=CC(=O)C[C@@H]1[N@](CC3)C2	17 µM	17 µM	
O=C1C=C[C@]23CC[N@](Cc4ccsc42)[C@H]3C1	8 µM	12 µM	
O[C@H]1C=C[C@@]23c4cc5c(cc4CN(C[C@@H]2O)[C@H]3C1)OCO5			GI50 [7]: 99 µM; GI50 [8]: 38 µM; GI50 [9]: 53 µM; GI50 [12]: 27 µM; GI50 [13]: 41 µM
O=C1C=C[C@]23CC[N@](Cc4cc(OCc5ccccc5)ccc42)[C@H]3C1	8 µM	14 µM	
COc1cc2c(cc1OCc1ccccc1)CN(C(=O)C(F)(F)F)CCC21C=CC(=O)C=C1	38 µM	48 µM	

Compound	GI50 [1]	GI50 [2]	further results
O=C1C=CC2(C=C1)CCN(C(=O)C(F)(F)F)Cc1c2sc2ccccc12	10 µM	7 µM	GI50 [6]: 5 µM; GI50 [7]: 15 µM; GI50 [4]: 8 µM; GI50 [8]: 6 µM; GI50 [9]: 7 µM; GI50 [10]: 5 µM; Activity (NCI-H1993): Active; GI50 [14]: 50 µM; GI50 [12]: 5 µM; GI50 [15]: 12 µM; GI50 [5]: 7 µM; GI50 [13]: 4 µM
COc1cc2c(cc1O)C[N@@]1CC[C@@]23C=CC(=O)C[C@H]13	> 100 µM	> 100 µM	
O[C@H]1[C@H]2c3cc4c(cc3CN3CCC(=C[C@@H]1O)[C@H]23)OCO4			inhibition (HeLa S3): Active
O=C1C=CC2(C=C1)CCN(C(=O)C(F)(F)F)Cc1cc3c(cc12)OCCO3	21 µM	34 µM	
COc1cc2c(cc1O)CN(C(=O)C(F)(F)F)CCC21C=CC(=O)C=C1	> 100 µM	> 100 µM	
C#CCCCC(=O)Oc1cc2c(cc1OC)[C@@]13C=CC(=O)C[C@@H]1[N@](CC3)C2	43 µM	53 µM	
COc1cc2c(cc1OC)C1(C=CC(=O)C=C1)CCN(C(=O)C(F)(F)F)C2	83 µM	> 100 µM	
CC[C@]1(O)C[C@@H]2CN(CCc3c([nH]c4ccccc34)[C@@](C(=O)OC)(c3cc4c(cc3OC)N(C)[C@H]3[C@@](O)(C(=O)OC)[C@H](OC(C)=O)[C@]5(CC)C=CCN6CC[C@]43[C@@H]65)C2)C1 [VINBLASTINE]			RatioGI50 (MES-SA): >1000
O=C1C=CC2(C=C1)CCN(C(=O)C(F)(F)F)Cc1cc(OCc3ccccc3)ccc12	16 µM	40 µM	
COc1cc2c(cc1O)C[N@@]1CC[C@@]23C=C/C(=N/O)C[C@H]13	> 100 µM	> 100 µM	
O=C1C=C[C@]23CC[N@](Cc4cc5c(cc42)OCCO5)[C@H]3C1	13 µM	19 µM	
COc1cc2c(cc1OCc1ccccc1)C1(C=CC(=O)C=C1)CCN(C(=O)C(F)(F)F)C2	34 µM	34 µM	
CO[C@@H]1C=C[C@@]23c4cc5c(cc4CN(C[C@@H]2O)[C@H]3C1)OCO5			inhibition (HeLa S3): Active
O=C1C=C[C@]23CC[N@](Cc4cccc(OCc5ccccc5)c42)[C@H]3C1	7 µM	11 µM	
COc1cc2c(cc1OC(=O)c1ccccc1)C[N@@]1CC[C@@]23C=CC(=O)C[C@H]13	35 µM	45 µM	
O=C1C=C[C@]23CC[N@](Cc4c2ccc2c4OCO2)[C@H]3C1	61 µM	73 µM	
O=C1C=C[C@]23CC[N@](Cc4cc5c(cc42)OCO5)[C@H]3C1	25 µM	24 µM	
